# Hits are enriched below; roughly 2.1% of the tested compounds scored in any of these assays.
# CDK5 inh: blocks human CDK5/p35 kinase activity; Recombinant CDK5/p35, ADP-Glo luminescence, 60 min; inhibition, % at 10 µM; hit rate 0.01% among 330,000; AID 488839;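 active = highest replicate inhibition of at least 50% and at least 75% of replicates reaching 50%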;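 also: plate controls were DMSO neutral control for no effect and GW8510 at 10 µM for full effect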
# Target sequence (Q00535 whole entry, looked up): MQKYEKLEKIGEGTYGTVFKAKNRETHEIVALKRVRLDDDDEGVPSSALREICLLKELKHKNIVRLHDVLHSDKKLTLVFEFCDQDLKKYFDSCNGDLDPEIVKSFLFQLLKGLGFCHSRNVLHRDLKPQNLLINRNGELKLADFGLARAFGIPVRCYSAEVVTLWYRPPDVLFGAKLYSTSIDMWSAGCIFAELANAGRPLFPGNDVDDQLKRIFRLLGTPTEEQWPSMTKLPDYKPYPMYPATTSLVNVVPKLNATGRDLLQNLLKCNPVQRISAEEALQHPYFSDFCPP
# Target sequence (Q15078 whole entry, looked up): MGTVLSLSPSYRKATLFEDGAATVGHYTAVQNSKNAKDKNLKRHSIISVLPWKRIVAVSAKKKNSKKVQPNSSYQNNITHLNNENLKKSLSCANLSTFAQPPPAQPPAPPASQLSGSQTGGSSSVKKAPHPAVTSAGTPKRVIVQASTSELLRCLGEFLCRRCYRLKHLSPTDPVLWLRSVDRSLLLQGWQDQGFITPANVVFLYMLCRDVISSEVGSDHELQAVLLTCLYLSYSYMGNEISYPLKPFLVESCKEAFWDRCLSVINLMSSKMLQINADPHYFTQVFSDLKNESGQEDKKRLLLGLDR
# SR-BI HDL uptake: mouse SR-BI HDL lipid transfer inhibition; hit rate 0.96% among 320,000; Q61009; inhibition, % at 12.5 µM; ldlA[mSR-BI] CHO cells, DiI-HDL uptake fluorescence, 3 h;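 active = mean replicate inhibition of at least 70% and a set share of replicates each scoring 70 or more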;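 also: 0% = median of neutral control wells and 100% = median of positive control wells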
# SR-BI uptake up: activators of SR-BI mediated HDL lipid uptake. CHO ldlA[mSR-BI] cells, DiI-HDL uptake fluorescence, 3 h; 100 = double the neutral-control signal. activation, % at 12.5 µM. hit rate 0.096% among 320,000. AID 504775;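 active = mean replicate activation of at least 60% and every replicate at or above 60%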;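 also: 0% = median plate neutral-control signal and 100% = twice that signal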
#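 Test system: SR-BI-overexpressing, LDLR-lacking CHO cells. Measured by: DiI fluorescence, bottom read. Medium: Ham's F12 with 0.5% BSA, HEPES 25 mM, pH 7.4. Timing: 3 h uptake period with compound, 37 °C.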
# dFosB act-1: enhances mouse delta FosB homodimer DNA binding; AID 493131; hit rate 0.99% among 340,000; activation, % at 25 µM; purified delta FosB, TAMRA-CDK5 oligo fluorescence polarization; percent of positive-control signal above neutral wells;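 active = mean activation above about 17%, with every replicate also reaching it, limit read from the data, passing the limit was not always enough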
# PKA-R1A act: activators of PKA-R1A complex; PKA-R1A dissociation, Cy5-IP20 fluorescence polarization; scaled: DMSO 0%, 113 µM cGMP 100%; AID 504707; P00514+P68181; activation, % at 11.4 µM; hit rate 0.083% among 340,000;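 active = percent activation above the mean of all tested compounds plus 3 SD, cut at about 19% in these data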;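 also: higher means more PKAc released from R1A so a rise in polarization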
# PKA-R2B activ: activates the human PKA-R2B holoenzyme complex. hit rate 0.079% among 340,000. PKA-R2B holoenzyme dissociation, Cy5-IP20 fluorescence polarization; R2B truncated from residue 108, S112A mutant; 0% DMSO only, 100% 113 µM cGMP. activation, % at 11.4 µM. P22694+P31323;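 active = activation above a cutoff set at the mean over all compounds plus 3 SD, cut at about 18% in these data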;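 also: higher means more holoenzyme dissociation and a rise in polarization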
# dFosB act-2: enhances mouse delta FosB homodimer binding to DNA; 2,400 tested, under 10 active; shares compounds with dFosB act-1; purified delta FosB, TAMRA-CDK5 oligo fluorescence polarization; normalised: neutral wells 0, positive control 100; activation, % at 24.9 µM; AID 588690;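 active = highest replicate activation at or above 34% and every replicate reaching that threshold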;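 also: higher polarization means more probe DNA bound by delta FosB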
# Numbers without * were called inactive; ? = inconclusive; . = no result shown.
SMILES,CDK5 inh,SR-BI HDL uptake,SR-BI uptake up,dFosB act-1,PKA-R1A act,PKA-R2B activ,dFosB act-2
Cn1c(=O)c2c(ncn2CC(=O)Nc2nc(-c3ccc(F)c(F)c3)cs2)n(C)c1=O,0,17,-17,32*,10,-2,9
CCOC(=O)c1sc(NC(=O)CCc2ccc(OC)cc2)nc1C,-1,.,.,25*,5,0,0
Cc1ccc2nc(N/N=C/c3ccccc3C#N)nc(-c3ccccc3)c2c1,1,69,-69,-24,-5,-2,.
CCC(=O)Nc1ccc(Cl)c(NC(=S)NC(=O)c2cc3ccccc3o2)c1,0,14,-14,-2,-15,2,.
NNC(=O)c1ccc(CSc2cccc3cccnc23)cc1,3,34,-34,-2,-11,-10,.
CCCNc1c(NS(=O)(=O)c2ccc3c(c2)CCCC3)c(=O)oc2ccccc12,1,-16,16,60*,-4,3,6
N#Cc1cc([N+](=O)[O-])ccc1NC(=O)CSc1n[nH]c(=O)[nH]c1=O,-2,0,0,3,4,2,.
Cn1c2ccccc2c2cc([N+](=O)[O-])ccc21,-1,13,-13,-1,4,4,.
CCOc1ccc(CNC(=O)C2CCN(c3nnc(C)c4c(C)n(-c5ccc(C)cc5)nc34)CC2)cc1,0,34,-34,78*,-16,0,-11
Cc1ccc(S(=O)(=O)N2CCN(C(=O)C(Cc3ccccc3)NC(=O)c3ccccc3)CC2)cc1 (configuration not stated),0,1,-1,23*,0,1,3
COc1ccc(OC)c(/C=N/NC(=O)c2[nH]nc3c2CCc2ccccc2-3)c1,1,43,-43,23*,-5,2,0
CCN(C(=O)CSc1nnc(-c2cccc(F)c2)n1N)c1c(N)n(Cc2ccccc2)c(=O)[nH]c1=O,-1,-23,23,-7,-4,2,.
CCOC(=O)c1cc(-c2ccccc2)sc1NC(=O)COC(=O)c1cccc(S(N)(=O)=O)c1,1,17,-17,24*,-9,-8,-2
O=C(CSc1nnc(C2CC2)n1C1CC1)N1CCN(c2ccc(O)cc2)CC1,.,.,.,.,5,2,.
O=c1c2ccccc2[nH]c(=S)n1CCCN1CCC(Cc2ccccc2)CC1,1,.,.,-10,-12,-17,.
CCCCCc1cc(=O)oc2c(C(CCN3CCCC(C)C3)c3ccc4c(c3)OCO4)c(OC)cc(OC)c12 (configuration not stated),0,8,-8,32*,11,-14,1
COc1cccc(NC(=O)COC(=O)c2sccc2C)c1,0,17,-17,-4,3,0,.
O=[N+]([O-])c1ccc(CSCc2ccc([N+](=O)[O-])cc2)cc1,4,20,-20,2,-8,-9,.
S=c1nc(NCc2ccc3c(c2)OCO3)c2ccccc2[nH]1,0,-10,10,-1,0,-4,.
O=C(NC(=S)Nc1nc(-c2ccccc2)cs1)c1ccco1,0,8,-3,-4,-16,0,.
S=C(Nc1cccc(Cl)c1Cl)N1CCCC1,-1,0,0,-5,3,2,.
COc1ccc(CC(=O)Nc2ccc(-c3noc(-c4ccccc4OC)n3)cc2)cc1,0,57,-57,?,10,-3,.
Cc1ccc(Nc2nnc(SC(C)C(=O)NCC3CCCO3)s2)cc1 (configuration not stated),-2,16,-16,-10,-16,-8,.
CC1(C)CC(N=c2cc(-c3ccccc3)oc3ccc(Cl)cc23)CC(C)(C)N1,0,19,-19,40*,0,1,-3
Cc1ccc(NC(=O)NNC(=O)COc2ccc3ccccc3c2)cc1,-2,24,-24,-7,2,-9,.
SMILES,CDK5 inh,SR-BI HDL uptake,SR-BI uptake up,dFosB act-1,PKA-R1A act,PKA-R2B activ,dFosB act-2
CCc1ccc(OCC(=O)N/N=C/c2cc([N+](=O)[O-])ccc2N2CCOCC2)cc1,-1,65,-65,-15,-9,-7,.
Cc1cc(C)cc(NC(=O)CSc2nc(=O)n3cc(C)ccc3n2)c1,1,33,-33,-13,-3,-8,.
C[N+](C)(C)CC(=O)N/N=C/c1c2ccccc2cc2ccccc12,.,-24,24,31*,-13,8,1
Nc1nc(Nc2ccccc2)nc(NCc2ccco2)c1[N+](=O)[O-],0,25,-25,27*,-6,-3,4
Cc1ccc(NC(=O)CCC(=O)NNS(=O)(=O)c2ccc(Cl)cc2)cc1C,0,-2,2,6,-10,-4,.
COc1cccc(C(=O)Nc2nnc(SCC(=O)NC3CCCC3)s2)c1,0,3,-3,22*,8,-8,3
Cc1c(-c2nc(N)nc(Nc3ccc(F)cc3)n2)oc2ccccc12,2,43,-43,71*,6,3,9
O=C1CC(c2ccccc2F)c2cc3c(cc2N1)CCC3 (configuration not stated),0,7,-7,2,-4,-5,.
C=C(CN(C)C)C(=O)c1cc(OC)c(OC)cc1OC,1,16,-16,-7,5,0,.
Cc1ccc2nc(-c3ccc(SCC(=O)Nc4nnc(C)s4)nc3)[nH]c2c1,-1,2,-2,72*,4,10,2
COc1ccc(-c2nc3cc(NC(=O)Cc4ccc(OC)c(OC)c4)ccc3o2)cc1,-2,1,-1,56*,-3,-5,4
COc1cc(Cl)cc(/C=C/c2ccc3cccc(O)c3n2)c1OC,-1,50,-50,-7,0,-1,.
O=C(N/N=C/c1ccccc1Br)c1ccc(CSc2cccc3cccnc23)cc1,1,60,-60,28*,-1,-4,6
O=C(COC(=O)CNC(=O)c1ccccc1)NC(=O)NC1CCCCC1,-1,-20,20,1,1,-5,.
O=S(=O)(Nc1ccc2c(c1)nc1n2CCN(Cc2ccccc2)C1)c1ccccc1,-1,12,-12,24*,-6,2,-3
COc1cccc(NC(=O)Cn2nnc(C(=O)NCCc3ccccc3)c2N)c1,1,16,-16,37*,-4,2,3
Cc1ccc(NC(=O)CSC2=C(C#N)C(c3ccc4c(c3)OCO4)CC(=O)N2)cc1C (configuration not stated),3,-5,5,46*,-5,6,3
COc1ccc(C(=O)Nc2ccc(Oc3nc(C)nc4sc(-c5ccccc5)cc34)cc2)cc1OC,0,64,-64,34*,-4,1,-1

# From PubChem BioAssay
